Test results reported in article PMC4076525 (The Journal of General Physiology, 2014).

Assays:
[1] = Extent of FeEnt-induced quenching of FM fluorescence in live cells; format: cell-based, Escherichia coli; settings: 10 nM FeEnt, 2.5 × 10^7 cells/ml, FM-labeled mutants
How it was run: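 Hosts were tonB+ ΔfepA or ΔtonB ΔfepA E. coli expressing plasmid-borne Cys-substituted FepA, grown in iron-deficient MOPS medium to late log. 10^10 cells were labeled with 5 µM fluorescein-5-maleimide in 50 mM Na2HPO4, 0.9% NaCl, pH 6.5, for 5 min at 37°C. Labeling was quenched with β-mercaptoethanol, and cells were resuspended in PBS with 0.4% glucose. FeEnt was added to 2.5 × 10^7 cells in 3 ml, stirred at 2°C, with emission read at 520 nm.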

[2] = 59FeEnt transport; format: cell-based, Escherichia coli; settings: for Transport rate relative to wild-type FepA: FM-modified, TonB-dependent uptake; for Vmax fold lower after fluoresceination: 59FeEnt uptake
How it was run: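 Cultures were grown in LB with antibiotics, then in iron-deficient MOPS medium to 10^9 cells/ml. Cells were assayed before and after labeling with 5 µM fluorescein-5-maleimide (pH 6.5 phosphate/NaCl buffer, 5 min, 37°C, β-mercaptoethanol stop). Uptake was measured in MOPS medium with 0.4% glucose at 37°C in 10-ml volumes. KM and Vmax came from an enzyme-kinetics equation fit per sample.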

B1: S275C: E. coli FepA with Cys substitution at S275, surface loop 3 (protein, UniProt P05825 23-746, looked up, variant S275C)
Ferrienterobactin receptor: QEPTDTPVSHDDTIVVTAAEQNLQAPGVSTITADEIRKNPVARDVSKIIRTMPGVNLTGNSTSGQRGNNRQIDIRGMGPENTLILIDGKPVSSRNSVRQGWRGERDTRGDTSWVPPEMIERIEVLRGPAAARYGNGAAGGVVNIITKKGSGEWHGSWDAYFNAPEHKEEGATKRTNFSLTGPLGDEFSFRLYGNLDKTQADAWDINQGHQSARAGTYATTLPAGREGVINKDINGVVRWDFAPLQSLELEAGYSRQGNLYAGDTQNTNSDSYTRCKYGDETNRLYRQNYALTWNGGWDNGVTTSNWVQYEHTRNSRIPEGLAGGTEGKFNEKATQDFVDIDLDDVMLHSEVNLPIDFLVNQTLTLGTEWNQQRMKDLSSNTQALTGTNTGGAIDGVSTTDRSPYSKAEIFSLFAENNMELTDSTIVTPGLRFDHHSIVGNNWSPALNISQGLGDDFTLKMGIARAYKAPSLYQTNPNYILYSKGQGCYASAGGCYLQGNDDLKAETSINKEIGLEFKRDGWLAGVTWFRNDYRNKIEAGYVAVGQNAVGTDLYQWDNVPKAVVEGLEGSLNVPVSETVMWTNNITYMLKSENKTTGDRLSIIPEYTLNSTLSWQAREDLSMQTTFTWYGKQQPKKYNYKGQPAVGPETKEISPYSIVGLSATWDVTKNVSLTGGVDNLFDKRLWRAGNAQTTGDLAGANYIAGAGAYTYNEPGRTWYMSVNTHF
Quenching of FM emissions by FeEnt binding [1]: unaffected by FeEnt

B2: A698C-FM: FepA A698C labeled with fluorescein-5-maleimide (FM) (conjugate, UniProt P05825 23-746, looked up, variant A698C)
Ferrienterobactin receptor: QEPTDTPVSHDDTIVVTAAEQNLQAPGVSTITADEIRKNPVARDVSKIIRTMPGVNLTGNSTSGQRGNNRQIDIRGMGPENTLILIDGKPVSSRNSVRQGWRGERDTRGDTSWVPPEMIERIEVLRGPAAARYGNGAAGGVVNIITKKGSGEWHGSWDAYFNAPEHKEEGATKRTNFSLTGPLGDEFSFRLYGNLDKTQADAWDINQGHQSARAGTYATTLPAGREGVINKDINGVVRWDFAPLQSLELEAGYSRQGNLYAGDTQNTNSDSYTRSKYGDETNRLYRQNYALTWNGGWDNGVTTSNWVQYEHTRNSRIPEGLAGGTEGKFNEKATQDFVDIDLDDVMLHSEVNLPIDFLVNQTLTLGTEWNQQRMKDLSSNTQALTGTNTGGAIDGVSTTDRSPYSKAEIFSLFAENNMELTDSTIVTPGLRFDHHSIVGNNWSPALNISQGLGDDFTLKMGIARAYKAPSLYQTNPNYILYSKGQGCYASAGGCYLQGNDDLKAETSINKEIGLEFKRDGWLAGVTWFRNDYRNKIEAGYVAVGQNAVGTDLYQWDNVPKAVVEGLEGSLNVPVSETVMWTNNITYMLKSENKTTGDRLSIIPEYTLNSTLSWQAREDLSMQTTFTWYGKQQPKKYNYKGQPAVGPETKEISPYSIVGLSATWDVTKNVSLTGGVDNLFDKRLWRAGNAQTTGDLAGCNYIAGAGAYTYNEPGRTWYMSVNTHF
modifications: fluorescein-5-maleimide label
Transport rate relative to wild-type FepA [2]: 90%

B3: A322C (protein, UniProt P05825 23-746, looked up, variant A322C)
Ferrienterobactin receptor: QEPTDTPVSHDDTIVVTAAEQNLQAPGVSTITADEIRKNPVARDVSKIIRTMPGVNLTGNSTSGQRGNNRQIDIRGMGPENTLILIDGKPVSSRNSVRQGWRGERDTRGDTSWVPPEMIERIEVLRGPAAARYGNGAAGGVVNIITKKGSGEWHGSWDAYFNAPEHKEEGATKRTNFSLTGPLGDEFSFRLYGNLDKTQADAWDINQGHQSARAGTYATTLPAGREGVINKDINGVVRWDFAPLQSLELEAGYSRQGNLYAGDTQNTNSDSYTRSKYGDETNRLYRQNYALTWNGGWDNGVTTSNWVQYEHTRNSRIPEGLCGGTEGKFNEKATQDFVDIDLDDVMLHSEVNLPIDFLVNQTLTLGTEWNQQRMKDLSSNTQALTGTNTGGAIDGVSTTDRSPYSKAEIFSLFAENNMELTDSTIVTPGLRFDHHSIVGNNWSPALNISQGLGDDFTLKMGIARAYKAPSLYQTNPNYILYSKGQGCYASAGGCYLQGNDDLKAETSINKEIGLEFKRDGWLAGVTWFRNDYRNKIEAGYVAVGQNAVGTDLYQWDNVPKAVVEGLEGSLNVPVSETVMWTNNITYMLKSENKTTGDRLSIIPEYTLNSTLSWQAREDLSMQTTFTWYGKQQPKKYNYKGQPAVGPETKEISPYSIVGLSATWDVTKNVSLTGGVDNLFDKRLWRAGNAQTTGDLAGANYIAGAGAYTYNEPGRTWYMSVNTHF
59FeEnt transport rate compared with wild-type FepA ([2]; before fluoresceination): about half that rate

B4: T550C-FM: FepA T550C labeled with fluorescein-5-maleimide (FM) (conjugate, UniProt P05825 23-746, looked up, variant T550C)
Ferrienterobactin receptor: QEPTDTPVSHDDTIVVTAAEQNLQAPGVSTITADEIRKNPVARDVSKIIRTMPGVNLTGNSTSGQRGNNRQIDIRGMGPENTLILIDGKPVSSRNSVRQGWRGERDTRGDTSWVPPEMIERIEVLRGPAAARYGNGAAGGVVNIITKKGSGEWHGSWDAYFNAPEHKEEGATKRTNFSLTGPLGDEFSFRLYGNLDKTQADAWDINQGHQSARAGTYATTLPAGREGVINKDINGVVRWDFAPLQSLELEAGYSRQGNLYAGDTQNTNSDSYTRSKYGDETNRLYRQNYALTWNGGWDNGVTTSNWVQYEHTRNSRIPEGLAGGTEGKFNEKATQDFVDIDLDDVMLHSEVNLPIDFLVNQTLTLGTEWNQQRMKDLSSNTQALTGTNTGGAIDGVSTTDRSPYSKAEIFSLFAENNMELTDSTIVTPGLRFDHHSIVGNNWSPALNISQGLGDDFTLKMGIARAYKAPSLYQTNPNYILYSKGQGCYASAGGCYLQGNDDLKAETSINKEIGLEFKRDGWLAGVTWFRNDYRNKIEAGYVAVGQNAVGCDLYQWDNVPKAVVEGLEGSLNVPVSETVMWTNNITYMLKSENKTTGDRLSIIPEYTLNSTLSWQAREDLSMQTTFTWYGKQQPKKYNYKGQPAVGPETKEISPYSIVGLSATWDVTKNVSLTGGVDNLFDKRLWRAGNAQTTGDLAGANYIAGAGAYTYNEPGRTWYMSVNTHF
modifications: fluorescein-5-maleimide label
Vmax fold lower after fluoresceination [2]: 3–10 fold

B5: S271C-FM (conjugate, UniProt P05825 23-746, looked up, variant S271C)
Ferrienterobactin receptor: QEPTDTPVSHDDTIVVTAAEQNLQAPGVSTITADEIRKNPVARDVSKIIRTMPGVNLTGNSTSGQRGNNRQIDIRGMGPENTLILIDGKPVSSRNSVRQGWRGERDTRGDTSWVPPEMIERIEVLRGPAAARYGNGAAGGVVNIITKKGSGEWHGSWDAYFNAPEHKEEGATKRTNFSLTGPLGDEFSFRLYGNLDKTQADAWDINQGHQSARAGTYATTLPAGREGVINKDINGVVRWDFAPLQSLELEAGYSRQGNLYAGDTQNTNSDCYTRSKYGDETNRLYRQNYALTWNGGWDNGVTTSNWVQYEHTRNSRIPEGLAGGTEGKFNEKATQDFVDIDLDDVMLHSEVNLPIDFLVNQTLTLGTEWNQQRMKDLSSNTQALTGTNTGGAIDGVSTTDRSPYSKAEIFSLFAENNMELTDSTIVTPGLRFDHHSIVGNNWSPALNISQGLGDDFTLKMGIARAYKAPSLYQTNPNYILYSKGQGCYASAGGCYLQGNDDLKAETSINKEIGLEFKRDGWLAGVTWFRNDYRNKIEAGYVAVGQNAVGTDLYQWDNVPKAVVEGLEGSLNVPVSETVMWTNNITYMLKSENKTTGDRLSIIPEYTLNSTLSWQAREDLSMQTTFTWYGKQQPKKYNYKGQPAVGPETKEISPYSIVGLSATWDVTKNVSLTGGVDNLFDKRLWRAGNAQTTGDLAGANYIAGAGAYTYNEPGRTWYMSVNTHF
modifications: fluorescein-5-maleimide label
Transport rate relative to wild-type FepA [2]: 65%

B6: A383C-FM: FepA A383C labeled with fluorescein-5-maleimide (FM) (conjugate, UniProt P05825 23-746, looked up, variant A383C)
Ferrienterobactin receptor: QEPTDTPVSHDDTIVVTAAEQNLQAPGVSTITADEIRKNPVARDVSKIIRTMPGVNLTGNSTSGQRGNNRQIDIRGMGPENTLILIDGKPVSSRNSVRQGWRGERDTRGDTSWVPPEMIERIEVLRGPAAARYGNGAAGGVVNIITKKGSGEWHGSWDAYFNAPEHKEEGATKRTNFSLTGPLGDEFSFRLYGNLDKTQADAWDINQGHQSARAGTYATTLPAGREGVINKDINGVVRWDFAPLQSLELEAGYSRQGNLYAGDTQNTNSDSYTRSKYGDETNRLYRQNYALTWNGGWDNGVTTSNWVQYEHTRNSRIPEGLAGGTEGKFNEKATQDFVDIDLDDVMLHSEVNLPIDFLVNQTLTLGTEWNQQRMKDLSSNTQCLTGTNTGGAIDGVSTTDRSPYSKAEIFSLFAENNMELTDSTIVTPGLRFDHHSIVGNNWSPALNISQGLGDDFTLKMGIARAYKAPSLYQTNPNYILYSKGQGCYASAGGCYLQGNDDLKAETSINKEIGLEFKRDGWLAGVTWFRNDYRNKIEAGYVAVGQNAVGTDLYQWDNVPKAVVEGLEGSLNVPVSETVMWTNNITYMLKSENKTTGDRLSIIPEYTLNSTLSWQAREDLSMQTTFTWYGKQQPKKYNYKGQPAVGPETKEISPYSIVGLSATWDVTKNVSLTGGVDNLFDKRLWRAGNAQTTGDLAGANYIAGAGAYTYNEPGRTWYMSVNTHF
modifications: fluorescein-5-maleimide label
Vmax fold lower after fluoresceination [2]: 3–10 fold

B7: fepA+: wild-type E. coli FepA, outer membrane ferric enterobactin transporter, expressed from pHSG575 plasmid (protein, UniProt P05825 23-746, looked up)
Ferrienterobactin receptor: QEPTDTPVSHDDTIVVTAAEQNLQAPGVSTITADEIRKNPVARDVSKIIRTMPGVNLTGNSTSGQRGNNRQIDIRGMGPENTLILIDGKPVSSRNSVRQGWRGERDTRGDTSWVPPEMIERIEVLRGPAAARYGNGAAGGVVNIITKKGSGEWHGSWDAYFNAPEHKEEGATKRTNFSLTGPLGDEFSFRLYGNLDKTQADAWDINQGHQSARAGTYATTLPAGREGVINKDINGVVRWDFAPLQSLELEAGYSRQGNLYAGDTQNTNSDSYTRSKYGDETNRLYRQNYALTWNGGWDNGVTTSNWVQYEHTRNSRIPEGLAGGTEGKFNEKATQDFVDIDLDDVMLHSEVNLPIDFLVNQTLTLGTEWNQQRMKDLSSNTQALTGTNTGGAIDGVSTTDRSPYSKAEIFSLFAENNMELTDSTIVTPGLRFDHHSIVGNNWSPALNISQGLGDDFTLKMGIARAYKAPSLYQTNPNYILYSKGQGCYASAGGCYLQGNDDLKAETSINKEIGLEFKRDGWLAGVTWFRNDYRNKIEAGYVAVGQNAVGTDLYQWDNVPKAVVEGLEGSLNVPVSETVMWTNNITYMLKSENKTTGDRLSIIPEYTLNSTLSWQAREDLSMQTTFTWYGKQQPKKYNYKGQPAVGPETKEISPYSIVGLSATWDVTKNVSLTGGVDNLFDKRLWRAGNAQTTGDLAGANYIAGAGAYTYNEPGRTWYMSVNTHF
Transport <FM Vmax ([2]; 59FeEnt, 37°C, before modification with FM, listed as wild-type FepA): ~100 pMol/min/10^9 cells
